Reference: ChEMBL document CHEMBL1134236, “Anti-MRSA cephems. Part 1: C-3 substituted thiopyridinium derivatives” (Bioorg Med Chem Lett, 2001)
In brackets after ≈: the same amount, converted by molar mass.

system: Staphylococcus aureus; assay: Minimum inhibitory concentration against methicillin-resistant Staphylococcus aureus (MRSA) A27223 in the presence of 50% calf serum.; assay type: functional; conditions: not given
In short: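 NCCLS broth MIC in Mueller-Hinton broth with 2% NaCl plus 50% calf serum. Inoculum about 5×10⁵ CFU/mL, incubated at 35 °C for 24 h. Read as the lowest concentration with no visible growth.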

Going from `Cl.NCCC[n+]1ccc(SCC2=C(C(=O)O)N3C(=O)[C@@H](NC(=O)CSc4cc(Cl)ccc4Cl)[C@H]3SC2)cc1.[Cl-]` to `NC(CCC[n+]1ccc(SCC2=C(C(=O)[O-])N3C(=O)[C@@H](NC(=O)CSc4cc(Cl)ccc4Cl)[C@H]3SC2)cc1)C(=O)O` (stereo not given in full), the MIC rises from 2 µg/mL to 4 µg/mL (2-fold).

system: Staphylococcus aureus; assay: Concentration required for 90% inhibitory activity against methicillin-resistant Staphylococcus aureus; assay type: functional; conditions: not given
In short: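 Panel of 58 MRSA strains tested by NCCLS broth method in Mueller-Hinton broth with 2% NaCl. Inoculum about 5×10⁵ CFU/mL, 35 °C for 24 h. MICs read as no visible growth, and MIC90 derived across the panel.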

First: Cl.NCCC[n+]1ccc(SCC2=C(C(=O)O)N3C(=O)[C@@H](NC(=O)CSc4cc(Cl)ccc4Cl)[C@H]3SC2)cc1.[Cl-]
Second: NC(CCC[n+]1ccc(SCC2=C(C(=O)[O-])N3C(=O)[C@@H](NC(=O)CSc4cc(Cl)ccc4Cl)[C@H]3SC2)cc1)C(=O)O (stereo not given in full)
The MIC90 of the first is 1.8-fold lower: 2 µg/mL for the first, 3.5 µg/mL (≈ 5.32 µM) for the second.

system: Staphylococcus aureus; assay: Minimum inhibitory concentration against methicillin-resistant Staphylococcus aureus (MRSA) A27223; assay type: functional; conditions: not given
In short: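 Broth microdilution per NCCLS in Mueller-Hinton broth with 2% NaCl. Inoculum about 5×10⁵ CFU/mL, incubated at 35 °C for 24 h. MIC is the lowest drug concentration that inhibits all visible growth.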

First: Cl.NCCC[n+]1ccc(SCC2=C(C(=O)O)N3C(=O)[C@@H](NC(=O)CSc4cc(Cl)ccc4Cl)[C@H]3SC2)cc1.[Cl-]
Second: NC(CCC[n+]1ccc(SCC2=C(C(=O)[O-])N3C(=O)[C@@H](NC(=O)CSc4cc(Cl)ccc4Cl)[C@H]3SC2)cc1)C(=O)O (stereo not given in full)
The MIC of the first is 8-fold lower: 0.125 µg/mL for the first, 1 µg/mL (≈ 1.52 µM) for the second.

system: Staphylococcus aureus; assay: Dose required for protective activity against methicillin-resistant Staphylococcus aureus (MRSA) A27223 in mouse following i.m. administration.; conditions: im, read-out: PD50

Compared with `Cl.NCCC[n+]1ccc(SCC2=C(C(=O)O)N3C(=O)[C@@H](NC(=O)CSc4cc(Cl)ccc4Cl)[C@H]3SC2)cc1.[Cl-]`, `NC(CCC[n+]1ccc(SCC2=C(C(=O)[O-])N3C(=O)[C@@H](NC(=O)CSc4cc(Cl)ccc4Cl)[C@H]3SC2)cc1)C(=O)O` (stereo not given in full) is 2.9-fold higher in ED50: 1.4 mg/kg for the first, 4.1 mg/kg for the second.

system: not listed separately; assay: Concentration required for the inhibitory activity against PBP2a; conditions: not given

Compared with `Cl.NCCC[n+]1ccc(SCC2=C(C(=O)O)N3C(=O)[C@@H](NC(=O)CSc4cc(Cl)ccc4Cl)[C@H]3SC2)cc1.[Cl-]`, `NC(CCC[n+]1ccc(SCC2=C(C(=O)[O-])N3C(=O)[C@@H](NC(=O)CSc4cc(Cl)ccc4Cl)[C@H]3SC2)cc1)C(=O)O` (stereo not given in full) is 2.3-fold higher in IC50: 1200 nM for the first, 2800 nM for the second. The first is the more potent here.
